Active and inactive are the calls of the source. The calls are words filed in the database; no cut-off is given here.
Legend:
Mus musculus [1] = test: Toxicity in 1.3.32 transgenic mouse liver assessed as serum alanine aminotransferase level at 1 mg/kg, iv after 2 days; type: organism-based; parameters: dose 1 mg/kg, route intravenous; conditions: in vivo, 48 h
Procedure, shortened: (§1)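 Serum ALT was read spectrophotometrically with Infinity ALT reagent against enzyme standards. Mice were HBV 1.3.32 transgenic males, 8–12 weeks, HBeAg-matched, with 3–4 per group. They received a single i.v. injection in 0.9% NaCl/mannitol: 1 mg/kg sampled at 1, 2, 3 or 6 days, or 0.2, 1 or 5 mg/kg sampled at 24 h. Controls got diluent only.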

Hepatitis B virus [2] = conditions: 0.2 mg/kg
Hepatitis B virus [3] = conditions: Liver, 1 mg/kg
Hepatitis B virus [4] = conditions: 1 mg/kg
Mus musculus [5] = test: Toxicity in HBV infected 1.3.32 transgenic mouse liver assessed as hepatitis at 1 mg/kg, iv single dose after 2 days by rotine […] method; type: organism-based; parameters: dose 1 mg/kg, route intravenous; conditions: in vivo, 48 h
Procedure, shortened: (§2)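 Male HBV 1.3.32 transgenic mice, 8–12 weeks, HBeAg-matched. Each got a single i.v. dose in saline/mannitol: 1 mg/kg examined at day 1, 2 or 6, or 0.2, 1.0 or 5.0 mg/kg examined at 24 h. Diluent-only animals served as controls. Livers from representative mice were fixed in zinc-buffered formalin, embedded in paraffin and stained with H&E for pathology.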

Mus musculus [6] = test: Toxicity in HBV infected 1.3.32 transgenic mouse assessed as labored breathing, hunched posture at 5 mg/kg, iv after 24 hrs; type: organism-based; parameters: dose 5 mg/kg, route intravenous; conditions: in vivo
Hepatitis B virus [7] = conditions: 1 mg/kg; remark: listed apart in the source
Mus musculus [8] = test: Toxicity in HBV infected 1.3.32 transgenic mouse liver assessed as hepatitis at 0.2 mg/kg, iv single dose after 24 hrs by rotine […] method; type: organism-based; parameters: dose 0.2 mg/kg, route intravenous; conditions: in vivo; procedure, shortened: as §2
Mus musculus [9] = test: Toxicity in HBV infected 1.3.32 transgenic mouse liver assessed as hepatitis at 5 mg/kg, iv single dose after 24 hrs by rotine […] method; type: organism-based; parameters: dose 5 mg/kg, route intravenous; conditions: in vivo; procedure, shortened: as §2
Hepatitis B virus [10] = conditions: Liver, 1 mg/kg; remark: listed apart in the source
Hepatitis B virus [11] = conditions: 1 mg/kg; remark: listed apart in the source
Mus musculus [12] = test: Toxicity in 1.3.32 transgenic mouse assessed as serum alanine aminotransferase level liver at 1 mg/kg, iv after 6 days […]; type: organism-based; parameters: dose 1 mg/kg, route intravenous; conditions: in vivo, 144 h
Mus musculus [13] = test: Toxicity in HBV infected 1.3.32 transgenic mouse liver assessed as serum alanine aminotransferase level at 5 mg/kg, iv after 24 hrs; type: organism-based; parameters: dose 5 mg/kg, route intravenous; conditions: in vivo; procedure, shortened: as §1
Hepatitis B virus [14] = conditions: 5 mg/kg
Hepatitis B virus [15] = test: Antiviral activity against HBV infected in 1.3.32 transgenic mouse assessed as serum HBeAg level at 5 mg/kg, iv single dose after 24 hrs by ELISA; type: functional
Procedure, shortened: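 Serum HBeAg and HBsAg were measured by ELISA in HBV 1.3.32 transgenic mice (male, 8-12 wk) after one i.v. dose in 0.9% NaCl/mannitol. Values are relative to control mice given diluent. 3-4 mice per group; mean ± SEM; Student's t test.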

Mus musculus [16] = test: Toxicity in HBV infected 1.3.32 transgenic mouse liver assessed as hepatitis at 1 mg/kg, iv single dose after 6 days by rotine […] method; type: organism-based; parameters: dose 1 mg/kg, route intravenous; conditions: in vivo, 144 h; procedure, shortened: as §2
Mus musculus [17] = test: Toxicity in HBV infected 1.3.32 transgenic mouse assessed as stress, ruffled fur at 5 mg/kg, iv after 24 hrs; type: organism-based; parameters: dose 5 mg/kg, route intravenous; conditions: in vivo
Mus musculus [18] = test: Toxicity in HBV infected 1.3.32 transgenic mouse liver assessed as hepatitis at 1 mg/kg, iv single dose after 1 day by rotine […] method; type: organism-based; parameters: dose 1 mg/kg, route intravenous; conditions: in vivo, 24 h; procedure, shortened: as §2

Q: `CC(C)C[C@H](NC(=O)[C@H](Cc1ccccc1)NC(=O)c1cnccn1)B(O)O` [BORTEZOMIB] was tested. Which Activity (Mus musculus [1]) did it give?
A: The Activity was “Toxic”.

Q: What about the inhibition (Hepatitis B virus [2]) of the same compound?
A: Its inhibition is “inactive”.

Q: What about the inhibition (Hepatitis B virus [3]) of the same compound?
A: Its inhibition is “Active”.

Q: And the inhibition (Hepatitis B virus [4])?
A: The inhibition was “Active”.

Q: What about the Activity (Mus musculus [5]) of the same compound?
A: Its Activity is “Non-toxic”.

Q: And the Activity (Mus musculus [6])?
A: The Activity was “Toxic”.

Q: What about the inhibition (Hepatitis B virus [7]) of the same compound?
A: The inhibition was “Active”.

Q: What about the Activity (Mus musculus [8]) of the same compound?
A: The Activity was “Non-toxic”.

Q: What about the Activity (Mus musculus [9]) of the same compound?
A: Its Activity is “Non-toxic”.

Q: What about the inhibition (Hepatitis B virus [10]) of the same compound?
A: Its inhibition is “Active”.

Q: And the inhibition (Hepatitis B virus [11])?
A: Its inhibition is “inactive”.

Q: And the Activity (Mus musculus [12])?
A: The Activity was “Non-toxic”.

Q: What about the Activity (Mus musculus [13]) of the same compound?
A: Its Activity is “Toxic”.

Q: And the inhibition (Hepatitis B virus [14])?
A: The inhibition was “Active”.

Q: And the Activity (Hepatitis B virus [15])?
A: Its Activity is 50%.

Q: What about the Activity (Mus musculus [16]) of the same compound?
A: Its Activity is “Non-toxic”.

Q: What about the Activity (Mus musculus [17]) of the same compound?
A: Its Activity is “Toxic”.

Q: What about the Activity (Mus musculus [18]) of the same compound?
A: Its Activity is “Non-toxic”.

From ChEMBL document CHEMBL1212793, “Bortezomib inhibits hepatitis B virus replication in transgenic mice” (Antimicrob Agents Chemother, 2010)
